Bioassay records deposited in PubChem BioAssay by several laboratories.
H69AR growth 86K: blocks growth of human H69AR lung tumor cells; H69AR lung tumor viability, ATP luminescence, 72 h; active compounds read low; viability, % at 10 µM; hit rate 6% among 85,000;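 active = viability at or below 40%; inactive = viability above 40%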;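 note: multidrug resistant small cell line overexpressing MRP-1 efflux transporter; 100% = mean luminescence of untreated control wells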
Jurkat tox 60K: reduces viability or proliferation of Jurkat cells. Jurkat E6.1 viability, ATP luminescence, 48 h. inhibition, % at 4 µM. hit rate 1.2% among 56,000. AID 463;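 active = inhibition above the mean inhibition of all tested compounds plus 3 SD, cut at about 28% in these data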
HUVEC inhibit: blocks proliferation of human endothelial cells; hit rate 1.1% among 86,000; AID 648; viability, % at 10 µM (by protocol); HUVEC proliferation, CellTiter-Glo luminescence, 72 h; active compounds read low;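 active = viability at or below 30%; inactive = viability above 30%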;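 note: 100% = median luminescence of DMSO-only cell control wells on each plate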
Fibroblast inh: blocks proliferation of human lung fibroblasts; LL 47 human lung fibroblast viability, ATP luminescence; active compounds read low; viability, % at 10 µM; hit rate 1.1% among 85,000; AID 719;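 active = viability at or below 50% in the single dose screen; inactive = viability above 50%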;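 note: compound exposure lasted 72 h before the ATP readout; 100% = median luminescence of untreated cell-only wells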
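Material: human lung fibroblast line LL 47, low passage; Evaluation: viability percentage against median untreated-cell control; Buffer or medium: 15% FBS in IMEM; Incubation: 72 h compound exposure at 37 °C after overnight plating; Dosing: 0.1% DMSO in all compound wells; Measured by: CellTiter-Glo luminescence.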
An asterisk follows results filed as active; . = no result given. Compounds with a hit are over-represented: about 6.6% of the library has one in this group of screens.

SMILES	H69AR growth 86K	Jurkat tox 60K	HUVEC inhibit	Fibroblast inh
CC1(C)OC(=O)N(Cc2ccco2)C1(C)O (centres undefined)	82.5	0.6	99.2	100.7
O=C(C1CCCN(S(=O)(=O)c2ccc(F)cc2)C1)N(Cc1cccs1)C1CC1 (centres undefined)	99.1	.	118.6	96.4
O=C1CN(C(=O)c2ccccn2)c2ccccc2N1	91.7	.	102.6	92.1
COC(=O)c1cc(OC)c(OC)cc1NC(=O)c1c(C)noc1C	88.8	-7.6	97.3	97.1
CCN1CCN(Cc2nc3c(c(=O)n(C)c(=O)n3C)n2C(C)C(C)=O)CC1 (centres undefined)	85.4	.	93.5	98.4
COC(=O)/C(=C(/F)Sc1cc(C)c(O)c(C)c1)C(F)(F)F	2.7*	.	23*	9.3*
O=S(=O)(NC1CC1)c1ccc(S(=O)(=O)N2CCCC3(CCCCC3)C2)cc1	31.7*	5.9	60.5	58.6
CCOC(=O)c1ccccc1NC(=O)CSc1nc2c(c(=O)n(C)c(=O)n2C)n1C	31.8*	0.6	106.6	.
C=CCOC(=O)C1=C(C)NC(SCC(=O)Nc2ccccc2)=C(C#N)C1c1ccco1 (centres undefined)	51.6	.	47.7	71.4
Cc1cc2c(c(SCC(=O)NCCc3ccccc3)n1)C(=O)OC2	85.7	.	107.1	98.9
Nc1nc2ccccc2n1C(=O)CCc1ccccc1	26.2*	15.1	85.0	85.2
CCCc1cc2c(=O)c(-c3ccc4c(c3)OCCO4)coc2cc1OC(=O)c1ccco1	39.9*	.	73.7	86.4
Nc1nc(Nc2cccc(F)c2)nc2ccccc12	35.6*	.	74.3	.
Cc1ccnc(NS(=O)(=O)c2ccc(NC(=O)c3c(-c4ccccc4Cl)noc3C)cc2)n1	86.2	.	98.5	98.0
CCOc1ccc(N(C(C)C(=O)NCc2ccco2)S(C)(=O)=O)cc1 (centres undefined)	103.4	.	104.7	108.5
N=c1c(C(=O)NCc2ccc(F)cc2)cc2c(=O)n3ccccc3nc2n1Cc1ccco1	.	4.7	.	.
CCOC(=O)c1sc(N(Cc2ccccc2)C(=O)CSc2nnc(C3CC3)n2N)nc1C	57.1	.	58.5	95.3
COc1ccc(-c2noc(CSc3nc(N)c(-c4ccccc4)c(=O)[nH]3)n2)cc1	93.0	1.4	83.9	95.9
CC(C)C(=O)Nc1nnc(CCN2CCOCC2)s1	100.2	.	93.4	94.5
COCCN1C(=O)C(=O)/C(=C(/O)c2ccc(OCC(C)C)cc2)C1c1cccnc1 (centres undefined)	93.1	-2.9	101.3	104.5
Cc1cc(NC(=O)CSc2nc3c(c(=O)n2-c2ccc(Br)cc2)SCC3)no1	19.8*	1.6	52.7	49.1*
O=C1C(Cl)=C(N2CCOCC2)C(=O)N1c1ccccc1Cl	28.4*	-4.1	101.1	.
COc1ccc(N2C(=O)C(Cl)=C(NCc3ccccc3)C2=O)cc1	91.2	.	87.7	96.8
Nc1nnnn1/N=C/C(Br)=C/c1ccccc1	0.9*	84.0*	89.1	.
COc1ccccc1-n1c(SCC(=O)NC2CCCCC2)nc2c(c1=O)SCC2	79.0	-0.8	92.2	95.5
SMILES	H69AR growth 86K	Jurkat tox 60K	HUVEC inhibit	Fibroblast inh
Cn1c(=O)c2c(nc(Oc3ccc4c(c3)OCO4)n2Cc2ccc(Br)cc2)n(C)c1=O	17.5*	.	22.3*	30.4*
O=C(CSC1=NS(=O)(=O)c2ccccc21)Nc1ccccc1	18.9*	-3.9	48.3	52.6
COc1ccc2nc(NC(=O)CSc3nc4ccccc4o3)sc2c1	7.1*	5.7	86.3	94.9
COc1ccccc1N1CCN(CC(O)c2ccc3cc[nH]c3c2)CC1 (centres undefined)	73.8	4.1	83.3	94.1
CCCCCCC(=O)N(O)C1CC(=O)N(c2ccc(Br)cc2)C1=O (centres undefined)	32.8*	2.5	81.6	81.1
O=C1C=C(c2ccccc2)OC(=O)C1C(=O)c1ccccc1 (centres undefined)	96.8	.	93.3	92.6
Cc1cccnc1NC(=O)C1CCN(S(=O)(=O)c2cccs2)CC1	85.3	.	96.6	103.9
Cn1c(N2CCN(c3ccccn3)CC2)nc2c1c(=O)n(Cc1ccccc1Cl)c(=O)n2C	23.4*	.	83.9	91.9
COC(=O)C1=C(C)N=c2s/c(=C/c3cccs3)c(=O)n2C1c1ccc(F)cc1 (centres undefined)	101.3	.	100.2	96.7
Cc1nc(NC(=O)CSc2nc3cccnc3n2Cc2ccccc2)sc1C	17.8*	-2.8	32.9	50.9
N=C(N)N1CCc2ccccc2C1	87.8	.	100.4	95.6
CN1C(=O)C(O)(CC(=O)c2ccccc2O)c2cc(Br)ccc21 (centres undefined)	20.3*	1.3	55.0	77.4
COc1ccc(CCC(=O)Nc2cc(Cl)ccc2OC)cc1	24.2*	.	82.4	90.9
CCc1ccc(C2CC(c3cccc(Cl)c3)n3nc(N)nc3N2)cc1 (centres undefined)	38.2*	-4.8	96.5	102.7
CCn1c(SCC(=O)Nc2ccc3c(c2)c2ccccc2n3CC)nnc1-c1cnccn1	18.1*	8.8	97.2	95.2
CCC(C)n1c(C)nc2c(c1=O)c1nc3ccccc3nc1n2CCC1=CCCCC1 (centres undefined)	3.6*	.	99.4	98.4
Cc1cc(C)cc(NC2=NC3(CCCCC3)N=C(N)N2)c1	17.8*	65.5*	63.0	56.4
O=C(CCCCCn1c(=S)[nH]c2cc3c(cc2c1=O)OCO3)N1CCN(C2CCCCC2)CC1	2.2*	.	48.7	4.8*
O=C(N/N=C/C=C/c1ccccc1)c1cccc(Br)c1	37.5*	.	79.7	77.0
O=C(O)CCS(=O)(=O)c1nc(-c2cccs2)cc(C(F)(F)F)n1	33.0*	.	92.7	92.2
Cc1cn([C@H]2C[C@H](N=[N+]=[N-])[C@@H](CO)O2)c(=O)[nH]c1=O	91.4	.	109.9	99.6
CCOC(=O)c1ccc(N=C2C(=S)N(c3ccc(C(=O)OCC)cc3)C(=N)N2/N=C/c2ccccc2)cc1	0.9*	.	73.5	92.1
CCOC(=O)Cn1c2ccccc2c2nc3ccccc3nc21	6.1*	-8.7	107.2	96.1
COc1ccc(-c2oc(/N=C/N3CCOCC3)c(C#N)c2-c2ccc(OC)cc2)cc1	90.6	.	94.1	91.7
COc1ccccc1C(=O)Nc1nnc(-c2ccc(F)cc2)o1	86.5	-2.0	92.0	102.5
SMILES	H69AR growth 86K	Jurkat tox 60K	HUVEC inhibit	Fibroblast inh
CCCC(=O)Nc1nc2ccc(S(=O)(=O)N3CCCCC3)cc2s1	19.6*	78.7*	53.9	47.5*
Fc1ccc2[nH]c3c(N4CCN(c5ccccc5)CC4)ncnc3c2c1	81.4	.	51.9	91.6
O=C(c1cccc(Br)c1)N1CCCC1	95.2	.	94.5	99.5
CC(=O)c1cc2c(cc1NC(=O)c1cc(C)nn1-c1ccccc1)OCO2	33.4*	17.1	46.3	73.9
Cc1ccc(CNS(=O)(=O)NCc2ccccc2)cc1	104.9	.	102.9	100.0
Cc1ccc(Cl)cc1NC1=NC(=S)N(C(C)C)C12CCCCC2	85.4	.	97.0	85.2
